The values that follow come from ChEMBL document CHEMBL4725371, “A Novel Redox Modulator Induces a GPX4-Mediated Cell Death That Is Dependent on Iron and Reactive Oxygen Species” (J Med Chem, 2020).

What is called IC50 is the concentration needed to halve the response being measured. A lower IC50 goes with greater potency in that assay. As usually defined, the half-life is how long it takes for the measured level to halve. The low end stands for fast loss, the high end for slow loss.

Active and inactive are the calls of the source. The calls are words filed in the database; no cut-off is given here.

The nature of data set [1]: Drug level in CD-1 mouse colon at 20 mg/kg, po measured after 1 hr by LC-MS/MS analysis. Type of data set: ADME, organism-based. The following applies: in vivo. The essentials: (§1)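 Mice received 20 mg/kg PO or 10 mg/kg IV. Organs were collected after 1 h and homogenised in five-fold dissociation solvent. Homogenate was mixed with acetonitrile and internal standard and centrifuged at 3500 g for 10 min. Supernatant was analysed by LC-MS.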

The test system of data set [2] is MIA PaCa-2. Briefly: Induction of reactive oxygen species in human MIA PaCa-2 cells at 5 to 10 uM measured up to 4 hrs by CM-H2DCFDA dye based fluorescence assay. Type of data set: functional, cell-based. The following applies: dose microM 5-10, time hrs <=4. The essentials:
(§2)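 1.8 × 10⁴ cells per well were attached overnight, then loaded with 10 μM CM-H2DCFDA in HBSS for 40 min at 37 °C and washed. Compounds were added in HBSS. Fluorescence was read at Ex 483 / Em 530 nm. TBHP was the positive control. NAC at 3 mM was used where stated.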

In data set [3] the test system is MIA PaCa-2. The data set is described as follows: Induction of ferroptosis in human MIA PaCa-2 cells assessed as increase in lipid peroxidation measured after 24 hrs by C11-BODIPY dye based fluorescence assay. Type of data set: functional, cell-based. The essentials:
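MIA PaCa-2 cells were treated for the set time, then given 10 μM C11-BODIPY for 30 min at 37 °C and washed. Fluorescence was read at 581/591 nm (reduced dye) and 488/510 nm (oxidized dye). The intensity ratio was compared by unpaired t-test.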

For data set [4], the system named is MIA PaCa-2. The data set is described as follows: Down regulation of LRPPRC expression in human MIA PaCa-2 cells at 3 times IC50 measured after 4 hrs by proteomics analysis. Type of data set: functional, cell-based.
Data set [5] can be described thus: Drug metabolism in CD-1 mouse plasma assessed as hydroxylation at 20 mg/kg, po measured after 15 mins by LC-MS/MS analysis. The data set is classed as ADME, organism-based. The following applies: in vivo, 0.25 h.
For data set [6], the system named is MIA PaCa-2. Briefly: Down regulation of PNPT1 expression in human MIA PaCa-2 cells at 3 times IC50 measured after 4 hrs by proteomics analysis. The data set is classed as functional, cell-based.
A short description of data set [7]: Drug level in CD-1 mouse colon at 10 mg/kg, iv measured after 1 hr by LC-MS/MS analysis. Type of data set: ADME, organism-based. The following applies: in vivo. The essentials: as §1
Data set [8] deals with T1, Phospholipid hydroperoxide glutathione peroxidase GPX4 (Homo sapiens) (UniProt P36969).
T1 sequence (whole entry): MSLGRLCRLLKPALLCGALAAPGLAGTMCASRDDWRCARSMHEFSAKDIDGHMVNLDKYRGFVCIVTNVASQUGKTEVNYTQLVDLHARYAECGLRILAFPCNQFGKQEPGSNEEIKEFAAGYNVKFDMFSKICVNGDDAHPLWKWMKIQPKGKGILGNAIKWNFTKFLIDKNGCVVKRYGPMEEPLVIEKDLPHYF
Briefly: Binding affinity to GPX4 in human PANC-1 cells assessed as protein destabilization by measuring reduction in melting temperature at 100 uM measured after 1 hr by thermal shift assay. Type of data set: cell-based.

The test system of data set [9] is MIA PaCa-2. Briefly: Induction of reactive oxygen species in human MIA PaCa-2 cells at 5 to 10 uM measured after 30 mins in presence of N-acetylcysteine by CM-H2DCFDA dye based fluorescence assay. The data set is classed as functional, cell-based. The following applies: dose microM 5-10, time 30.0 min. Summed up: as §2
In another data set the test system is BXPC-3. Briefly: Cytotoxicity against human BXPC-3 cells measured after 72 hrs by MTT assay. The data set is classed as functional, cell-based. The following applies: BXPC-3, 72 h. Summed up: (§3)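 Cells were kept in RPMI 1640 with 10% FBS at 37 °C, 5% CO₂, under 35 passages. Cells were seeded, attached overnight and treated with compound or DMSO for 72 h. MTT was added at 0.3 mg/mL for 3 h, then dissolved in DMSO and read as absorbance at 570 nm. IC50 was fitted from the curve. Values are mean ± sd of three independent experiments.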

The next data set relates to CT26. The data set is described as follows: Antitumor activity against mouse CT26 cells implanted in Balb/c mouse assessed as tumor shrinkage at 10 mg/kg, iv administered three times weekly for 17 days measured 4 hrs post-last dose. The following applies: time 17.0 day. Type of data set: functional, organism-based. Summed up:
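Female Balb/c mice aged 5–6 weeks, implanted subcutaneously in right flank with 1 × 10⁶ CT-26 cells in DPBS. Dosing began 7 days later with randomisation (n = 5/group, mean tumour 97–117 mm³). IV dosing was 3 times weekly and IP dosing was given. Vehicle control given daily IP. Mice were euthanised four hours post-dose after 17 days of dosing.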

The subject of data set [10] is MIA PaCa-2. The data set is described as follows: Cytotoxicity against human MIA PaCa-2 cells transfected with GPX4 siRNA measured after 72 hrs by MTT assay. Type of data set: functional, cell-based. On the technique in general: Formazan colour is commonly taken as a measure of viable cells.
Data set [11] is described as follows: Plasma concentration in CD-1 mouse at 10 mg/kg, ip measured after 7 hrs by LC-MS/MS analysis. Type of data set: ADME, organism-based. Summed up: (§4)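 CD-1 mice dosed IP at 10 mg/kg or PO at 20 mg/kg, n=2 per route. Blood taken with heparinized pipettes at 0.5, 2, 4 and 7 h and spun at 15,000 rpm for 10 min. Plasma stored at −80 °C, then measured by LC-MS/MS.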

Data set [12] deals with MIA PaCa-2. The data set is described as follows: Cytotoxicity against human MIA PaCa-2 cells measured after 72 hrs by MTT assay. The following applies: MIA PaCa-2, 72 h. Type of data set: functional, cell-based. The essentials:
as §3

The test system of the next data set is PANC-1. The data set is described as follows: Cytotoxicity against human PANC-1 cells measured after 72 hrs by MTT assay. Type of data set: functional, cell-based. The following applies: PANC-1, 72 h. The essentials:
as §3

Data set [13] in a line: Half life in human plasma at 500 uM by LC-MS/MS analysis. The data set is classed as ADME, cell-free. The essentials:
(§5)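 Compound (500 μM DMSO stock) was added at 1 μL per 500 μL pooled plasma. Samples were taken at 0, 0.17, 0.5, 1, 2 and 4 h and centrifuged at 3500 g for 10 min. Supernatant was run by LC-MS/MS. t1/2 came from the slope of ln(compound/internal standard peak area) against time.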

Data set [14] in a line: Half life in mouse liver microsomes at 10 uM in presence of NADPH by LC-MS/MS analysis. Type of data set: ADME, Microsome. The following applies: microsomes, 10 µM. Summed up:
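Compound (10 μM working solution in 0.1 M phosphate buffer with 3.3 mM MgCl₂) was incubated with mouse liver microsomes and NADPH. Verapamil served as reference. Samples were taken at 0, 5, 10, 15, 30, 45 and 60 min and centrifuged at 3500 g. Supernatant was run by LC-MS/MS. t1/2 came from the slope of ln(peak area ratio) against time.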
For orientation: Liver microsomes are a subcellular fraction often used to study metabolism.

Data set [15] can be described thus: Plasma concentration in CD-1 mouse at 20 mg/kg, po measured after 7 hrs by LC-MS/MS analysis. Type of data set: ADME, organism-based. Summed up: as §4
A short description of data set [16]: Drug metabolism in CD-1 mouse plasma assessed as hydroxylation at 10 mg/kg, iv measured after 15 mins by LC-MS/MS analysis. Type of data set: ADME, organism-based. The following applies: in vivo, 0.25 h.
Data set [17] is described as follows: Half life in mouse plasma at 500 uM by LC-MS/MS analysis. Type of data set: ADME, cell-free. Summed up:
as §5

With `CC1=C(Nc2ccc(N3CCN(C)CC3)cc2)C(=O)c2cncnc2C1=O`, the Drug uptake in data set [1] and in [7] was 0.3 mg/kg each time. Also, the outcome in the data set with MIA PaCa-2 [2], in the data set on MIA PaCa-2 [4], with MIA PaCa-2 [6] and in the data set on CT26 was Active. Also, the Activity result (with MIA PaCa-2 [3]; in [8]) was “Dose-dependent effect” in each case. Besides, the Drug metabolism result in data set [5] and in data set [16] was “Metabolite_Detected” each time. For the same molecule, the result in the data set with MIA PaCa-2 [9] and in the data set on MIA PaCa-2 [10] was inactive. The 50% inhibitory concentration (IC50) in the data set with BXPC-3 worked out at 870 nM; in the data set on MIA PaCa-2 [12] it was 3630 nM; in the data set with PANC-1, 380 nM. For the same molecule, the values for the concentration at 7 h in data set [11] and in data set [15] were 6.7 ng/mL and 3.4 ng/mL, respectively. For the same molecule, the half-life at 500 µM in data set [13] and in [17] was more than 2 h throughout. The t1/2 in data set [14] came out at 0.743 h.
